# Assay outcomes: PubChem, several laboratories
# This is a sample that favours compounds with a hit; in the whole collection about 2.1% have one here.
# ABCG2 inh: ABCG2 efflux pump inhibitors, primary screen, multiplex with ABCB1, IgMXP3 cells, flow cytometry | Broad substrate specificity ATP-binding cassette transporter ABCG2 (Homo sapiens), Q9UNQ0 | JC-1 efflux | inhibition, % at 6.6 µM | AID 1325, 2008 | actives 0.1% (n = 190,000);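 active = inhibition above 80%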;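 also: 0% = DMSO and 100% = nicardipine control wells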
# Target sequence (Q9UNQ0 whole entry, looked up): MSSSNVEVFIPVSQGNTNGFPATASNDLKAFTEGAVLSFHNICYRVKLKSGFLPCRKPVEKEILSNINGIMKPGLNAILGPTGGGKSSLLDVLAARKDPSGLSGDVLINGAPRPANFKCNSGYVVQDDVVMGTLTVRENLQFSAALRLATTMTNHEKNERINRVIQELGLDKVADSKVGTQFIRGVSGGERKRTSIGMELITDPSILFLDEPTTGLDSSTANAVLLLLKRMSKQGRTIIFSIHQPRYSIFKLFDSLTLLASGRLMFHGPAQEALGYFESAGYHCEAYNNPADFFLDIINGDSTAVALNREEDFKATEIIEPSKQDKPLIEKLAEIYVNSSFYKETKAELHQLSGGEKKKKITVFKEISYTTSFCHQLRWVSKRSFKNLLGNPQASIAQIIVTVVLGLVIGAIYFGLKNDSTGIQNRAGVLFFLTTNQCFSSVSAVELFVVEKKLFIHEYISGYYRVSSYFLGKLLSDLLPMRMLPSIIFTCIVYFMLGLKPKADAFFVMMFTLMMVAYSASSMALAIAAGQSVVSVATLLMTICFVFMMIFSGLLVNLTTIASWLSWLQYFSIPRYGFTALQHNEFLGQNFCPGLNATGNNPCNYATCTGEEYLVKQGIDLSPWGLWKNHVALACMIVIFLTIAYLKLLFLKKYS
#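 Test system: ABCG2 IgMXP3 and barcoded ABCB1 CCRF-Adr cell mix; Schedule: cells with compound and JC-1, 10 min at 25 °C, rotating, no wash; Technique: flow cytometry of retained JC-1 fluorescence; Measure: % inhibition of efflux relative to nicardipine and DMSO; Controls: nicardipine high and DMSO low controls.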
# ABCB1 inh: ABCB1 efflux pump inhibitors, primary screen, cell-based, multiplex, flow cytometry, ABCG2 counter-screen. inhibition, % at 6.6 µM. CCRF-Adr cells, JC-1 efflux. ATP-dependent translocase ABCB1 (Homo sapiens), P08183. AID 1326, 2008. actives 0.067% (n = 190,000); in the data active = inhibition above about 40%;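 also: 0% = vehicle and 100% = reference inhibitor; higher value means more JC-1 retained so stronger ABCB1 efflux block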
# Arbovirus inh: antivirals against arbovirus infection, primary screen, cell-based, full library, 10K replicate subset. AID 1251, 2008. actives 0.37% (n = 200,000). inhibition, % at 10 µM. arbovirus infection cell-based antiviral screen; in the data active = inhibition above about 30%
# MT stabilizer: microtubule stabilizers in HeLa cells, primary screen, imaging, high-content imaging. HeLa tubulin immunostaining HCS, 24 h; share of cells brighter than vehicle mean+2SD. % tubulin-high responders, % at 10 µM. actives 0.83% (n = 200,000). AID 2205, 2009;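 active = plate Z-score above 3 for both tubulin-high and condensed-nucleus cell shares, with cell loss under 80%, at 10 µM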;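 also: anti alpha tubulin signal scored within the nucleus-defined area of each cell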
# Autophagy HCS: autophagy modulators in MEF cells, primary screen, imaging, high-content, MEF GFP-LC3 | MEF GFP-LC3 puncta imaging; test concentration mostly 10 µM | calls only at 10 µM (by protocol) | actives 0.98% (n = 190,000);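 active = percentage of spot-positive cells more than 3 SD above its plate mean, without a fluorescence outlier flag or 80% toxicity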;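 also: spot-positive cell cutoff set from DMSO-treated cells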
# bCat nuc transl: modulators of beta-catenin nuclear translocation, primary screen, imaging, HeLa cells, immunofluorescence, high-content; nuclear translocation activity, % at 5 µM; actives 0.3% (n = 190,000); AID 1665, 2009;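 active = nuclear translocation activity above 50% at 5 µM, with a well cell count of 50 or more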;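 also: per-cell ratio of nuclear to cytoplasmic median beta-catenin stain intensity; plate controls were DMSO negative control for no effect and GSK-3 inhibitor IX positive control for full effect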
#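 Test system: human HeLa cells, native beta-catenin. Compound dosing: 5 µM primary single dose, 0.1% DMSO, 0.02–20 µM confirmation series. Incubation: compound exposure 24 h at 37°C. Detection: beta-catenin immunostaining with DAPI counterstain, 20x imaging, 6 fields/well. Read-out basis: Nuclear/cytoplasmic beta-catenin signal ratio, % activation.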
# An asterisk follows results filed as active; i = inactive; nt = no result given; + = active, no number.
SMILES,ABCG2 inh,ABCB1 inh,Arbovirus inh,MT stabilizer,Autophagy HCS,bCat nuc transl
O=[N+]([O-])c1ccc2c(c1)CNc1ccccc1O2,2,0,-2,4,i,2
Cc1noc(C)c1CSc1nc2ccccc2c(=O)n1-c1ccc(Cl)cc1,4,3,-2,40*,i,nt
COc1cc2c(cc1NC(=O)CC1SC(N3CCCC3)=NC1=O)oc1ccccc12 (stereo not given),4,1,33*,3,i,3
CC(C)CC1=NN2C(=N)/C(=C\c3coc4ccccc4c3=O)C(=O)N=C2S1,6,1,41*,3,i,-2
COc1cc(NS(=O)(=O)c2ccc(C)cc2C)cc(OC)c1OC,1,1,-3,22*,i,7
COc1ccc2nc(NCc3ccccc3)[nH]c2c1,5,0,-17,43*,i,12
CN1CCN(C(=S)NC(=O)c2ccc(Cl)cc2)CC1,-1,0,81*,2,i,2
COc1cc(NC(=O)CN2C(=O)CN(C)C2=O)c(C)cc1[N+](=O)[O-],2,0,-4,6,i,-3
CCN1CCN(CCNC(=O)c2ccc(/C=C3\Sc4ccccc4N(Cc4ccccc4F)C3=O)cc2)CC1,2,1,-39,2,+,3
COc1cccc(/C(O)=C/c2nc3ccc(C(=O)NCCc4cccc(C)c4)cc3[nH]c2=O)c1,-4,0,-14,6,+,-2
COc1cc(N2CCCC2)c(OC)cc1/C=C(/C#N)c1ccc(F)cc1,13,6,4,3,+,nt
CCN1/C(=C\c2ccc3cc(C)ccc3[n+]2CC)Sc2cc(C)c(C)cc21,36,5,-35,9,+,0
COc1cc(N2CCCC2)c(OC)cc1/C=c1/sc2nc3ccccc3n2c1=O,63,36,5,26,+,26
Cc1cc2nnc(SCC(=O)NCc3cccs3)n2c2ccccc12,41,0,-7,42*,+,45
COc1ccccc1-c1c(C(F)(F)F)oc2cc(OC(=O)c3ccccc3[N+](=O)[O-])ccc2c1=O,1,0,8,1,i,5
CCn1c(COc2ccccc2C)nnc1SCC(=O)N1CCCCC1,0,0,-2,5,i,0
O=[N+]([O-])c1ccc(/C=N/n2c(CO)nc3ccccc32)s1,50,1,-6,10,i,2
Cc1c(Cc2ccc3c(c2)OCO3)sc(NC(=O)C(C)(C)C)c1C#N,-3,-2,-8,22*,i,-1
COc1ccc(NS(=O)(=O)c2cc(NC(=O)c3nc4nc(C)cc(C)n4n3)ccc2C)cc1,4,0,-8,9,+,-4
O=C(NCC(O)COc1ccc([N+](=O)[O-])cc1)Nc1ccccc1 (stereo not given),nt,nt,nt,nt,nt,1
Cc1oc(/N=C/c2cccc3ccccc23)c(C#N)c1C,0,0,5,2,i,2
COc1ccc(/C=N/n2c(SC)nnc2-c2ccccc2)c(OC)c1OC,-3,-3,12,11,i,92*
COc1ccc(NC(=O)c2cc3cccc(OC)c3oc2=Nc2ccc(C(=O)O)cc2)cc1OC,-3,-2,31*,3,i,1
CCC(=O)NNc1nc2c(C)cccc2s1,3,1,-4,2,i,-2
CC(=O)N1CCN(c2ccc(NC(=O)C(C)Oc3ccc(Cl)cc3Cl)cc2)CC1 (stereo not given),4,1,2,2,i,nt
SMILES,ABCG2 inh,ABCB1 inh,Arbovirus inh,MT stabilizer,Autophagy HCS,bCat nuc transl
CC(=O)Nc1c(C(=O)NCc2ccccc2)nnn1Cc1ccccc1,2,0,2,4,i,0
COc1ccc(NS(=O)(=O)c2cc(NC(=O)c3ccc(F)cc3)ccc2OC)cc1,1,1,-8,3,i,1
COc1cc(NC(=O)C(C)Oc2ccccc2)cc(OC)c1 (stereo not given),25,1,-10,3,i,0
CCOC(=O)c1cc(-c2ccco2)nc2c1c(C)nn2CCC#N,1,0,5,1,i,-1
Cc1c(-c2ccc(Cl)cc2)oc(=O)c2c(N)n(-c3ccccc3)nc12,15,1,-7,2,i,3
O=C1CC(c2cccc([N+](=O)[O-])c2)c2c(ccc3ccccc23)N1 (stereo not given),4,1,-11,50*,i,-1
CCCCCNC1=CC(=O)CC(c2ccccc2)C1 (stereo not given),9,0,-18,47*,i,nt
Cn1c(/C(C#N)=C/c2cccc(O)c2)nc2ccccc21,4,1,-5,2,i,4
Cc1csc(NC(=O)C2=NN(c3ccccc3)C(=O)CC2)n1,11,1,-3,3,i,-3
CCOC(=O)c1oc2ccccc2c1NC(=O)c1cccc(OC)c1OC,5,1,-15,34*,i,-1
Cc1ccsc1C(=O)OCC(=O)N1CCN(C(=O)c2ccco2)CC1,1,0,9,2,i,-2
COc1cccc(C(=O)NCC(=O)N/N=C(C)\C=C\c2ccccc2)c1,17,1,0,3,i,-1
CC(C)N1CCc2c(sc(NC(=O)c3nc4ccccc4s3)c2C(N)=O)C1,4,1,-7,3,i,-3
C=CCN1C(=O)/C(=C2/Sc3ccc(OC)cc3N2C)SC1=NCc1ccccc1,1,0,12,3,+,-2
CCOC(=O)C1(CC/C(C)=N\NC(N)=O)CC(C)(C)OC1=O (stereo not given),2,0,9,2,+,0
Cc1cc(=O)[nH]c(SCC(=O)Nc2ccccc2C#N)c1C#N,0,0,3,44*,i,0
Cc1cccc(N2CCN(C(=O)c3ccc4c(c3)OCCO4)CC2)c1C,3,1,1,11,i,20
CC1CC(C)CN(c2nc(NCc3ccco3)nc(N)c2[N+](=O)[O-])C1 (stereo not given),20,1,33*,4,i,-3
Cc1cc(N=Cc2c(O)n(-c3ccc4c(c3)OCO4)c(=O)c3ccccc23)ccn1,7,7,12,2,i,-3
Cc1ccc(NCC(=O)N=Nc2c(O)[nH]c3ccc([N+](=O)[O-])cc23)cc1,nt,nt,nt,nt,nt,-2
COc1cccc(C2CC(=O)Nc3cc4c(cc32)CCC4)c1 (stereo not given),8,2,-13,17*,i,2
